Mdm2 MdmX PPI = human Mdm2/MdmX binding inhibition; actives 3% (n = 330,000); inhibition, % at 8 µM; O15151+Q00987; SaOS-2 split-luciferase Mdm2/MdmX complementation, luminescence;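 active = inhibition of at least 50% at 8 µM in the primary screen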
Target sequence (O15151 whole entry, looked up): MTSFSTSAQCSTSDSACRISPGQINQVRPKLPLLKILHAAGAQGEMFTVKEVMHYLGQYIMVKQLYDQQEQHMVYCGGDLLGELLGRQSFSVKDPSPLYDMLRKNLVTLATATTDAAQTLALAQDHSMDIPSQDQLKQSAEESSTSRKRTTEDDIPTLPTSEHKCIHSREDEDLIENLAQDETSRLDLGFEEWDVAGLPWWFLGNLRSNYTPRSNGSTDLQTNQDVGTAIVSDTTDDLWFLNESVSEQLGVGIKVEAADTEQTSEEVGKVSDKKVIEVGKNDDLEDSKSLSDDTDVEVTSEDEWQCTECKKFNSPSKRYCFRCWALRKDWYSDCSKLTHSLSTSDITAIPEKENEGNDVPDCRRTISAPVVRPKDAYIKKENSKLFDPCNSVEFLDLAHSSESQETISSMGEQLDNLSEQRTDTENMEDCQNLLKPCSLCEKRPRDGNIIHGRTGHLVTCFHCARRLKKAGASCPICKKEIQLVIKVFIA
Target sequence (Q00987 whole entry, looked up): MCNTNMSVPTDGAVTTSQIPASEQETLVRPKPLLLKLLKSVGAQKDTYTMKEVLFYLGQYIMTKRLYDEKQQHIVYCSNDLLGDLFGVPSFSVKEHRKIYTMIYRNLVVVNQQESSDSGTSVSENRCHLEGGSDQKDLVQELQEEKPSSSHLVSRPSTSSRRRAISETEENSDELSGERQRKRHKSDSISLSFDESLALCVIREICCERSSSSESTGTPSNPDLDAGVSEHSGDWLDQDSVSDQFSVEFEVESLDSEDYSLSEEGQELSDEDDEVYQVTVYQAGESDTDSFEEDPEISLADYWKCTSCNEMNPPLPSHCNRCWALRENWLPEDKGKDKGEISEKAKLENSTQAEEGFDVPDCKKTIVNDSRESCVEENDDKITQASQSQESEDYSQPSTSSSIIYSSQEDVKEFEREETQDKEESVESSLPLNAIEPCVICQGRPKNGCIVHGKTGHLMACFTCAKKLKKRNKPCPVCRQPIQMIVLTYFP
CSC inhib = cancer stem cell inhibition | AID 2717 | inhibition, % at 7.5 µM | cancer stem cell-like cells viability, luminescence | actives 1.1% (n = 300,000); in the data active = inhibition above about 75%; tested in HMLE shEcad cells
UPR XBP1 act = activators of adaptive arm of unfolded protein response (XBP1); CHO-XBP1 luciferase reporter, IRE1-XBP1 UPR activation, luminescence; percent of tunicamycin response, DMSO as zero; activation, % at 20 µM; actives 0.33% (n = 330,000);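 active = versus positive control, 20 µM dose yields 30% or more activation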;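 note: 100% = tunicamycin at 10 µg/mL and 0% = DMSO only wells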
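incubation = overnight seeding at 37 °C, 6 h compound treatment at 37 °C | assay system = CHO-XBP1 cells stably carrying IRE1-XBP1-driven luciferase reporter | input = 1000 cells per well | detection = luciferase luminescence | dosing = single point, 20 µM final compound, 1% DMSO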
Beta apoptosis = blocks beta cell apoptosis; actives 0.8% (n = 300,000); AID 435005; protection from apoptosis, % (concentration not given with the values); INS-1E cytokine-induced death, ATP luminescence, 48 h; percent of positive-control rescue, neutral wells zero;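 active = Every replicate reaches about 75%, or at least half do and their mean reaches it too, limit read from the data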;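 note: 0% = cytokine-treated negative control wells and 100% = positive control rescue; higher means more ATP so stronger rescue from cytokine killing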
UPR CHOP act = apoptotic UPR (CHOP) activation. CHO-CHOP luciferase reporter, luminescence; percent of tunicamycin response over DMSO baseline. activation, % at 10 µM. actives 0.34% (n = 330,000). AID 449763;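 active = at 10 µM dose, activation of 40% or more, normalized to positive control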;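 note: 100% = tunicamycin at 10 µg/mL and 0% = DMSO alone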
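Test system: CHO CHOP reporter cells. Input: 500 CHO-CHOP cells per well. Medium: F12 with 10% FBS. Technique: luciferase luminescence. Measure: percent activation relative to tunicamycin control. Dosing: 10 µM compound, 0.5% DMSO. Timing: 16-18 h cell attachment, then 6 h compound exposure, 37 °C.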
T cruzi repl = T. cruzi replication inhibition; AID 1885; T. cruzi beta-gal in NIH3T3, luminescence, 90 h; actives 1.4% (n = 300,000); inhibition, % (test concentration not listed);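 active = mean inhibition across valid replicates above about 55%, limit read from the data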;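 note: signal also drops with host cell toxicity which is not excluded here; 0% = plate median of DMSO wells and 100% = zero luminescence signal; higher percent means less beta-gal luminescence so fewer parasites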
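System: Mouse NIH/3T3 fibroblasts infected with β-gal-expressing T. cruzi Tulahuen C4 | Quantity: NIH/3T3 cells, 5,000 per well | Reagent: 5000 reporter trypomastigotes per well | Dosing: Compound pinned at 50 nL/well, DMSO | Schedule: 3 h host attachment, then at least 90 h co-culture | Detection: GalScreen luminescence, 60 min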
* = called active by the depositor; . = no result shown. Only some compounds are listed: those with a hit (about 5% of all), similar ones and a draw of the others.

SMILES	Mdm2 MdmX PPI	CSC inhib	UPR XBP1 act	Beta apoptosis	UPR CHOP act	T cruzi repl
COc1ccc(Oc2nc3c(c(=O)n(C)c(=O)n3C)n2C)cc1	36.6	-14.7	-3.4	-1.8	1.8	15.3
COc1ccc(C(=O)Nc2nccs2)cc1[N+](=O)[O-]	-2.9	-5.3	4.1	-12.2	1.6	-4.9
COc1ccc(/C=C/C(=O)c2ccc(Cl)s2)cc1O	-18.8	-1.3	-0.5	-10.9	11.3	-31.1
CC(/C=N/n1c(C2CCCCC2)n[nH]c1=S)=C\c1ccccc1	9.1	97.7*	1.8	17.4	-1.5	35.2
COc1cc(-c2nc3oc4ccccc4c(=O)c3c(=O)n2Cc2ccco2)cc(OC)c1OC	37.1	.	1.4	18.3	0.1	26.9
Cc1nc(C(=O)O)sc1C1(C)CC(c2cccc([N+](=O)[O-])c2)=NO1 (centres undefined)	10.8	-12.6	-0.2	2.7	0.3	-6.7
Cc1ccccc1/C=N/Nc1ccnc2cc(Cl)ccc12	.	83.6*	.	95.3*	.	60.5*
CC(C)c1nc2c(c(=O)n(C)c(=O)n2C)n1C	-12.2	1.9	1.2	-1.8	1.1	4.4
CCN(CC(=O)N1CCOCC1)S(=O)(=O)c1ccc(Cl)cc1	19.6	7.5	-0.9	-3.5	1.2	-6.5
CCC(C)NCCOCCOc1ccc(Cl)cc1Br (centres undefined)	14.8	12.1	-0.7	-5.2	-1.6	72.2*
Cc1ccc(-c2nc3ccc(Cl)cc3n2OC(C)C(=O)O)cc1 (centres undefined)	-111.6	9.7	5.8	2.7	6.5	-0.4
O=C(COC(=O)c1ccc[nH]c1=O)NCCCc1ccccc1	-16.9	-12.2	0.5	0.0	0.8	.
CNCC(=O)N1CCN(c2ncc(C(F)(F)F)cc2Cl)CC1	16.6	6.0	-0.3	-4.1	0.6	23.6
COc1ccc(-c2cc(=O)oc3cc(OC(C)C(=O)NCCCn4ccnc4)ccc23)cc1 (centres undefined)	19.0	44.8	-1.5	-2.0	1.7	11.5
CC(C)(C)c1ccccc1OCCN1CCCC1	24.0	-19.9	1.8	-0.5	-0.7	59.7*
O=C(Nc1ccc2ccccc2c1)c1cn(-c2ccccc2)nc1-c1cccs1	-13.3	39.9	1.3	15.9	4.7	59.5*
Cc1cc2nc3c(=O)n(CCc4ccccc4)c(=O)[nH]c3nc2cc1N	10.5	-1.5	2.0	-1.9	4.8	56.4*
COc1ccc(OC)c(CN2CCN(C(=O)CCNC(=O)c3ccc(Br)cc3)CC2)c1	-8.3	-6.5	-3.6	-6.1	1.8	60.3*
CN1/C(=C/C(=O)CSc2ccccc2C(=O)O)C(C)(C)c2ccccc21	12.4	-12.1	-2.1	41.8	-1.5	3.2
Cc1cc(C)c(C)c(S(=O)(=O)N2CCN(c3ncnc4ccccc34)CC2)c1C	28.5	34.4	0.1	104.4*	3.9	.
CC(=O)Nc1ccc2nc(NC(=O)c3ccc([N+](=O)[O-])s3)sc2c1	4.5	31.9	0.7	-12.9	1.7	56.1*
COc1ccc(-c2csc(NC(=O)c3ccc(S(=O)(=O)N4CCc5ccccc5C4)cc3)n2)cc1	30.8	.	3.9	4.0	0.9	-12.6
Oc1ccccc1/C=N/NC(=S)NC1CC2CC1C1C=CCC21 (centres undefined)	36.3	99.6*	9.1	28.0	9.3	-18.7
Fc1ccc(OCCCCCn2ccnc2)cc1	-12.3	20.9	-6.2	-2.4	0.1	55.1*
Cc1ccc(CNC(=O)CCC2CCCN(C(=O)c3ccc4c(c3)OCO4)C2)o1 (centres undefined)	-19.9	-14.3	-0.5	-10.5	4.6	-2.6
CN(/N=C/c1ccc(O)cc1O)c1ncc(C(F)(F)F)cc1Cl	22.7	61.8	7.3	2.0	1.4	8.9
C=CCC[C@H](Cc1ccc(F)cc1)C(=O)OC[C@@H](Cc1c[nH]c2ccccc12)NC(=O)[C@H](CC=C)CC(=O)NCCO	6.0	6.4	-0.2	-6.0	1.7	.
NC(=O)c1c(NC(NC(=O)c2ccco2)(C(F)(F)F)C(F)(F)F)sc2c1CCCC2	27.0	-4.7	-0.7	-1.8	0.2	-7.0
COc1cc(/C=C2/SC(=S)N(Cc3ccccc3)C2=O)cc(Cl)c1O	.	116.8*	.	38.0	.	1.0

High-throughput results as filed in PubChem BioAssay.
